Experiment [1] relates to MDA-MB-231. As to the kind of experiment: Antitumor activity against human MDA-MB-231 cells xenografted in SCID mouse orthotropic model assessed as inhibition of 17beta estradiol-induced tumor weight at 10 mg/kg for 2 days. Type of experiment: functional. Also on record: scale not given: the % may be the effect or the level left. The method, boiled down:
(§1)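 Tumor cells were inoculated orthotopically into the mammary fat pad of 6-week-old female SCID mice. […] Tumor volume was calculated as LW2/2. Tumor formation was scored as mice with tumors per total (20 per group), and tumor weight as mean ± S.D. Groups were compared by one-way ANOVA with LSD post-hoc comparisons.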

For experiment [2], the target named is RAC-alpha serine/threonine-protein kinase (Homo sapiens) (UniProt P31749). The experiment in a line: Enhancement of Akt inactivation in human MDA-MB-231 cells transfected with dominant negative Akt mutant. Type of experiment: cell-based. Summed up:
(§2)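 MDA-MB-231 cells transfected with vector, constitutively active Akt or dominant negative Akt, treated ± compound; analyzed by Western blotting and BMP-2 promoter luciferase activity.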

Experiment [3] relates to Osteoblast. The experiment in a line: Increase in BMP2 levels in rat primary osteoblast cells at 1 uM by Western blot. The class given is functional, cell-based. The following applies: TDE = time-dependent effect. The method, boiled down: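 Osteoblasts treated with 1 μm for the indicated times; lysates resolved by SDS-PAGE, transferred to nitrocellulose, probed with anti-BMP-2, ECL detection.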

The subject of experiment [4] is Osteoblast. The experiment in a line: Reversal of increase in ER.DNA complex in rat primary osteoblast cells at 1 uM by RT-PCR in presence of PP2. The class given is functional, cell-based.
In experiment [5] the test system is Osteoblast. As to the kind of experiment: Effect on procollagen 1 alpha 1 gene expression in rat primary osteoblast cells assessed as expression ratio of treated to untreated control by microarray analysis. The class given is functional. The method, boiled down: (§3)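 Resveratrol-treated and vehicle-treated primary osteoblasts were profiled on a mouse osteogenesis-focused cDNA array (GEArray Q series) built to track gene expression during osteogenic differentiation. Each gene's signal in treated cells was expressed as a ratio to untreated control.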

Experiment [6] has as its system MDA-MB-231. The experiment in a line: Reversal of induction of FOXO3a nuclear accumulation in human MDA-MB-231 cells transfected with constitutively activated Akt mutant. The class given is functional, cell-based.
Experiment [7] has as its system Osteoblast. The experiment in a line: Effect on scavenger receptor B2 gene expression in rat primary osteoblast cells assessed as expression ratio of treated to untreated control by microarray analysis. The class given is functional. Summed up: as §3
In a further experiment the test system is Rattus norvegicus. As to the kind of experiment: Antiapoptotic activity against osteoblasts in ovariectomized Wistar rat at 10 mg/kg after 10 weeks. The class given is functional, organism-based. The arrangement: dose 10 mg/kg. The method, boiled down:
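After 10 weeks, lumbar vertebrae were removed. Apoptotic osteoblasts were detected by TUNEL staining (Klenow FragEL) in undecalcified, plastic-embedded sections. Values are means ± S.D.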

Experiment [8] concerns MC3T3-E1. The experiment in a line: Reversal of increase in ER.DNA complex in mouse MC3T3-E1 cells expressing small interfering RNA for FOXA1 protein at 1 uM by RT-PCR. Type of experiment: functional, cell-based.
Experiment [9] concerns the target Forkhead box protein O3 (Homo sapiens) (UniProt O43524). The experiment in a line: Enhancement of FOXO3a activity in human MDA-MB-231 cells transfected with dominant negative Akt mutant. Type of experiment: cell-based. Summed up:
as §2

For experiment [10], the target named is Proto-oncogene tyrosine-protein kinase Src (Mus musculus) (UniProt P05480). As to the kind of experiment: Increase in Src kinase phosphorylation in mouse MC3T3-E1 cells at 1 uM. The class given is cell-based. The method, boiled down:
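MC3T3-E1 cells, with or without DN-Src vector (3 μg) or PP2 (10 μm), treated ± 1 μm; Src phosphorylation by Western blot; three independent experiments.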

In experiment [11] the test system is MC3T3-E1. The experiment in a line: Increase in BMP2 expression in mouse MC3T3-E1 cells expressing pBMP2 mutant at 1 uM after 4 hrs by luciferase method relative to control. The class given is functional, cell-based. Summed up: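 MC3T3-E1 cells transfected with BMP-2 promoter–luciferase constructs (full promoter or deletions), treated with 1 μm or vehicle for 4 h; Dual-Luciferase assay; means ± S.D.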

Experiment [12] is described as follows: Reversal of induction in nuclear translocation of ERalpha in mouse MC3T3-E1 cells transfected with dominant-negative mutant Src expression vector at 1 uM. Type of experiment: functional, cell-based. Summed up: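 Src phosphorylation, ERα nuclear translocation and BMP-2 protein analysed by Western blot with ECL detection. Three independent experiments.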

Experiment [13] relates to Osteoblast. The experiment in a line: Effect on fibroblast growth factor 2 gene expression in rat primary osteoblast cells assessed as expression ratio of treated to untreated control by microarray analysis. Type of experiment: functional.
Experiment [14] deals with MC3T3-E1. The experiment in a line: Increase in osteocalcin levels in mouse MC3T3-E1 cells at 1 uM after 72 hrs by ELISA. The class given is functional, cell-based. Summed up: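 Cells treated with 1 μm for 72 h; osteocalcin or osteopontin in culture medium by sandwich ELISA, HRP-streptavidin/TMB, 450 nm; percent change versus untreated control.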
(In an ELISA, binding on a coated surface is turned into a signal by an enzyme label.)

Experiment [15] concerns the target Alkaline phosphatase (Rattus norvegicus) (UniProt Q9JKS8). The experiment in a line: Inhibition of induction of ALP activity in rat primary osteoblast cells at 1 uM after 48 hrs in presence of noggin. Type of experiment: cell-based.
In the next experiment the test system is MCF7. The experiment in a line: Reduction in anchorage-independent colony formation of human MCF7 cells at 1 uM by soft agar colony forming assay. The class given is functional, cell-based. Summed up:
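Seeded in 0.35% noble agar in DMEM/10% FBS over a 0.7% agar bed. Colonies of at least 50 μm counted after 3 weeks under a dissecting microscope, six replicates per treatment. Three separate experiments.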

The test system of experiment [16] is MDA-MB-231. As to the kind of experiment: Antitumor activity against human MDA-MB-231 cells xenografted in SCID mouse orthotropic model assessed as inhibition of 17beta estradiol-induced tumor formation at 10 mg/kg for 2 days. The arrangement: scale not given: the % may be the effect or the level left. The class given is functional. Summed up: as §1
A general note: Xenograft models place foreign cells or tissue in a host animal.

Experiment [17] deals with RAC-alpha serine/threonine-protein kinase (Homo sapiens) (UniProt P31749). As to the kind of experiment: Reversal of induction of Akt inactivation in human MDA-MB-231 cells transfected with constitutively activated Akt mutant. Type of experiment: cell-based.
Chain of RAC-alpha serine/threonine-protein kinase (Homo sapiens) (P31749 whole entry): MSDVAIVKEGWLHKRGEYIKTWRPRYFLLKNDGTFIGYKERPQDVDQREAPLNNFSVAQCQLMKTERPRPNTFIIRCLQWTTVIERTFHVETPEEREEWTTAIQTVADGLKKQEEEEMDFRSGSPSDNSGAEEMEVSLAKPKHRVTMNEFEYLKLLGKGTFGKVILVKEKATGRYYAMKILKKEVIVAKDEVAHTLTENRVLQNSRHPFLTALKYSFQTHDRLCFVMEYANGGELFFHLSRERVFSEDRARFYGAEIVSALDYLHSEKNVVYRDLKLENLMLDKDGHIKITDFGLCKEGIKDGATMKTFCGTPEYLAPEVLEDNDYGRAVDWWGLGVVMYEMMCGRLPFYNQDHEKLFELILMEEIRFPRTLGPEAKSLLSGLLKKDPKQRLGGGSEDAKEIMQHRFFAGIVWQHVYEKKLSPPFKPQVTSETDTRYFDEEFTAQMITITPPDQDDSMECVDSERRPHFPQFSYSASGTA
A short description of experiment [18]: Reversal of increase in BMP2 expression in mouse MC3T3-E1 cells expressing pBMP2/mSp1 mutant at 1 uM after 4 hrs by luciferase method. Type of experiment: functional, cell-based.
The test system of experiment [19] is Osteoblast. As to the kind of experiment: Effect on annexin A5 gene expression in rat primary osteoblast cells assessed as expression ratio of treated to untreated control by microarray analysis. The class given is functional.
Experiment [20] has as its system Osteoblast. The experiment in a line: Effect on actin beta gene expression in rat primary osteoblast cells assessed as expression ratio of treated to untreated control by microarray analysis. The class given is functional.
The subject of experiment [21] is Osteoblast. The experiment in a line: Increase in BMP2 mRNA levels in rat primary osteoblast cells at 1 uM by RT-PCR method. Type of experiment: functional, cell-based. Summed up: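 Cells treated with 1 μm for 48 h; BMP-2 mRNA measured by quantitative real-time RT-PCR (SYBR Green, 0.5 μm each primer, 4 mm MgCl2, fluorescence read at 82 °C) and normalized.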

Activity calls are given as the source filed them. The rule behind the calls is not given here.

Chain of Proto-oncogene tyrosine-protein kinase Src (Mus musculus) (P05480 2-535 limits assumed): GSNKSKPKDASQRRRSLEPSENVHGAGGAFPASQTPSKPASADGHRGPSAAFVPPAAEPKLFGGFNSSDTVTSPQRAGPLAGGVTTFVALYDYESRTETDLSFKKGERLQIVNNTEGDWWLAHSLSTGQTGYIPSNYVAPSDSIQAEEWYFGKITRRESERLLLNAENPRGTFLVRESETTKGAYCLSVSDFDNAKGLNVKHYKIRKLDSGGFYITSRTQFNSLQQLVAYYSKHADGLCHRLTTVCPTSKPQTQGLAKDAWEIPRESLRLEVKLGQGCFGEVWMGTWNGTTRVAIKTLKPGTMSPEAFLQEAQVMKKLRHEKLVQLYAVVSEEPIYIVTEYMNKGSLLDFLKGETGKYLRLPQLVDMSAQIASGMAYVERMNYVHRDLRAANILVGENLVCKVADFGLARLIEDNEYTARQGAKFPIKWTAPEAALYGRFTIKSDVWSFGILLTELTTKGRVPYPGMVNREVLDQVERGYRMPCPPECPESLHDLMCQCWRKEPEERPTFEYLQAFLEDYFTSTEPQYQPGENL
Chain of Alkaline phosphatase (Rattus norvegicus) (Q9JKS8 as listed by the source): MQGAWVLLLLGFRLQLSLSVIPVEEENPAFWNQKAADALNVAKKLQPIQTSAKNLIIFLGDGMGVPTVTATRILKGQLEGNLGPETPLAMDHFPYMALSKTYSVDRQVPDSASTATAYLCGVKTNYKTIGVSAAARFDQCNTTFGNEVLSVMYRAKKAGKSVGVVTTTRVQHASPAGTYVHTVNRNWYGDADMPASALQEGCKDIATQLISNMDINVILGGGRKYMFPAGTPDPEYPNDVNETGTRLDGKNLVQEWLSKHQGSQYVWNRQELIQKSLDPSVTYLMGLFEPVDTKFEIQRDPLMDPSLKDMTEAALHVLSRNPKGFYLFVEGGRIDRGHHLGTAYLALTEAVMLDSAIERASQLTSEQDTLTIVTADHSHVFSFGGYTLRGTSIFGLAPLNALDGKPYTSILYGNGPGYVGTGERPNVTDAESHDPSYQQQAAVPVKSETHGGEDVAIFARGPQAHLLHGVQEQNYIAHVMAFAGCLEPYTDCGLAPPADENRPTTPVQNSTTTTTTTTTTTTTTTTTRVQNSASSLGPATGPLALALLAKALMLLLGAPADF
Chain of Forkhead box protein O3 (Homo sapiens) (O43524 whole entry): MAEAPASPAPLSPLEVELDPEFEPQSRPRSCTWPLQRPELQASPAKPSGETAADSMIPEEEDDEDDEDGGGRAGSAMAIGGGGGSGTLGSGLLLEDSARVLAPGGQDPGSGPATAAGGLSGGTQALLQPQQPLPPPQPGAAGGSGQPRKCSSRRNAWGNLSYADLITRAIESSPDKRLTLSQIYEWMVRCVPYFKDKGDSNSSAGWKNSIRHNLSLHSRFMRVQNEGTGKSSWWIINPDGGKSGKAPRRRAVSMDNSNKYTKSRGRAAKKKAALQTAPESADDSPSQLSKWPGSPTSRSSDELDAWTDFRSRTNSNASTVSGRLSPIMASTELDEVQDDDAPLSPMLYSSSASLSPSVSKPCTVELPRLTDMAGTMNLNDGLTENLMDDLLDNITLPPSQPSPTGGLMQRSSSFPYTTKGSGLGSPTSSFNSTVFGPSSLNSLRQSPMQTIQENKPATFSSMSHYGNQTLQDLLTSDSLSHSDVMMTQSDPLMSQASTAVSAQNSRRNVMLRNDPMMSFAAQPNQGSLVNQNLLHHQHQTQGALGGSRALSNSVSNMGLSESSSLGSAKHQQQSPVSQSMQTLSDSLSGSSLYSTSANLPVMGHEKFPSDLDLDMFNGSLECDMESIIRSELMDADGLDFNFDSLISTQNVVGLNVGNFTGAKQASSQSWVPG

Regarding `Oc1ccc(/C=C/c2cc(O)cc(O)c2)cc1` [RESVERATROL], the Activity with MDA-MB-231 [1] was 43.6%; with Osteoblast [3], “tde”; in the experiment with MDA-MB-231 [16] it was 85%. For the same compound, the outcome (in experiment [2]; in the experiment with Osteoblast [4]; in the experiment with MDA-MB-231 [6]; with Rattus norvegicus; in the experiment on MC3T3-E1 [8]; in experiment [9]) was Active. For the same compound, the result (in [10]; in the experiment with MC3T3-E1 [11]; in [12]; in the experiment on MC3T3-E1 [14]; in experiment [15]; in the experiment on MCF7) was Active. Further, the outcome (in experiment [17]; in the experiment with Osteoblast [21]) was Active. Further, the Ratio in the experiment on Osteoblast [5] stood at 9.67; in the experiment on Osteoblast [7] it was 0.65; in the experiment with Osteoblast [13], 2.76; in the experiment with Osteoblast [19], 4.02; with Osteoblast [20] it was 1. Moreover, the outcome in experiment [18] was inactive.
